Source: ChEMBL document CHEMBL1156681, “Synthesis, anti-bacterial, anti-asthmatic and anti-diabetic activities of novel N-substituted-2-(4-phenylethynyl-phenyl)-1H-benzimidazoles and N-substituted 2[4-(4,4-dimethyl-thiochroman-6-yl-ethynyl)-phenyl)-1H-benzimidazoles” (2008)
Values after ≈ are worked out from the molar mass of the structure shown. Active and inactive are the calls of the source. No cut-off for these calls is given here.

Columns and labels:
[1] = target: T1, Tyrosine-protein phosphatase non-receptor type 1 (Homo sapiens) (UniProt P18031); experiment: Inhibition of human recombinant PTP1B at 30 uM after 30 mins relative to control
T1 sequence (whole entry): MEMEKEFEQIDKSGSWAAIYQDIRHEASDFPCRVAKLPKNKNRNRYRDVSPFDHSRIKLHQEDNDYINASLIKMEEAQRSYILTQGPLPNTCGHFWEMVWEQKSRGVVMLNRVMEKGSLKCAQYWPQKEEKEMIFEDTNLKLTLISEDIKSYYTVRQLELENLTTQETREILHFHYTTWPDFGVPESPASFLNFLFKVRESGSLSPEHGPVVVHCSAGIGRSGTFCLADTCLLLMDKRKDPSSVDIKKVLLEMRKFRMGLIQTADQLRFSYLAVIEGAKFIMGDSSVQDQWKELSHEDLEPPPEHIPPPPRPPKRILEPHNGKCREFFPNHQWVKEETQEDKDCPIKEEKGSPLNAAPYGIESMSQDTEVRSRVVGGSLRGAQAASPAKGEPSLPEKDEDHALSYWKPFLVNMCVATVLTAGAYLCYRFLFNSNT
Outline: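 In-house human recombinant PTP-1B (~35 ng) was assayed with p-nitrophenyl phosphate in 25 mM Hepes, 3 mM DTT and 1 mM EDTA, pH 7.4, with DMSO at ≤1%. Absorbance at 405 nm was monitored continuously at 30 °C for 30 min, then NaOH was added and 405 nm read again. Activity was expressed as % of control, and % inhibition as 100 minus activity.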

[2] = system: Staphylococcus aureus; experiment: Antibacterial activity against Staphylococcus aureus at 0.1 ug/ml after 48 hrs by tube dilution method; format: functional, organism-based
Outline: (§1)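 Compounds dissolved in DMSO and tested by tube dilution at […]. Tubes were incubated at 37 °C for 48 h. Growth was scored against the DMSO control as poor, medium or confluent (no inhibition). MIC was taken from the dilution series. Cephalexin served as the reference antibacterial and DMSO as the solvent control.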

[3] = system: Staphylococcus aureus; experiment: Antibacterial activity against Staphylococcus aureus at 1 ug/ml after 48 hrs by tube dilution method; format: functional, organism-based; outline: as §1
[4] = system: Staphylococcus aureus; experiment: Antibacterial activity against Staphylococcus aureus at 10 ug/ml after 48 hrs by tube dilution method; format: functional, organism-based; outline: as §1
[5] = system: Staphylococcus aureus; experiment: Antibacterial activity against Staphylococcus aureus at 500 ug/ml after 48 hrs by tube dilution method; format: functional, organism-based; outline: as §1
[6] = system: Staphylococcus aureus; experiment: Antibacterial activity against Staphylococcus aureus after 48 hrs by tube dilution method; format: functional; outline: as §1
[7] = system: Salmonella typhimurium; experiment: Antibacterial activity against Salmonella Typhimurium at 0.1 ug/ml after 48 hrs by tube dilution method; format: functional, organism-based; conditions: Salmonella enterica subsp. enterica serovar Typhimurium; outline: as §1
[8] = system: Salmonella typhimurium; experiment: Antibacterial activity against Salmonella Typhimurium at 1 ug/ml after 48 hrs by tube dilution method; format: functional, organism-based; conditions: Salmonella enterica subsp. enterica serovar Typhimurium; outline: as §1
[9] = system: Salmonella typhimurium; experiment: Antibacterial activity against Salmonella Typhimurium at 10 ug/ml after 48 hrs by tube dilution method; format: functional, organism-based; conditions: Salmonella enterica subsp. enterica serovar Typhimurium; outline: as §1
[10] = system: Salmonella typhimurium; experiment: Antibacterial activity against Salmonella Typhimurium at 500 ug/ml after 48 hrs by tube dilution method; format: functional, organism-based; conditions: Salmonella enterica subsp. enterica serovar Typhimurium; outline: as §1
[11] = system: Salmonella typhimurium; experiment: Antibacterial activity against Salmonella Typhimurium after 48 hrs by tube dilution method; format: functional, Salmonella enterica subsp. enterica serovar Typhimurium; conditions: Salmonella enterica; outline: as §1
[12] = target: Phosphodiesterase 4 (Homo sapiens) (UniProt P27815+Q08499+Q07343+Q08493); experiment: Inhibition of human PDE4 at 1 uM after 20 mins; format: protein assay
[13] = target: Dipeptidyl peptidase 4 (Homo sapiens) (UniProt P27487); experiment: Inhibition of human recombinant DPP4 at 0.3 uM after 30 mins relative to control
Dipeptidyl peptidase 4 (Homo sapiens), sequence (P27487 whole entry, looked up): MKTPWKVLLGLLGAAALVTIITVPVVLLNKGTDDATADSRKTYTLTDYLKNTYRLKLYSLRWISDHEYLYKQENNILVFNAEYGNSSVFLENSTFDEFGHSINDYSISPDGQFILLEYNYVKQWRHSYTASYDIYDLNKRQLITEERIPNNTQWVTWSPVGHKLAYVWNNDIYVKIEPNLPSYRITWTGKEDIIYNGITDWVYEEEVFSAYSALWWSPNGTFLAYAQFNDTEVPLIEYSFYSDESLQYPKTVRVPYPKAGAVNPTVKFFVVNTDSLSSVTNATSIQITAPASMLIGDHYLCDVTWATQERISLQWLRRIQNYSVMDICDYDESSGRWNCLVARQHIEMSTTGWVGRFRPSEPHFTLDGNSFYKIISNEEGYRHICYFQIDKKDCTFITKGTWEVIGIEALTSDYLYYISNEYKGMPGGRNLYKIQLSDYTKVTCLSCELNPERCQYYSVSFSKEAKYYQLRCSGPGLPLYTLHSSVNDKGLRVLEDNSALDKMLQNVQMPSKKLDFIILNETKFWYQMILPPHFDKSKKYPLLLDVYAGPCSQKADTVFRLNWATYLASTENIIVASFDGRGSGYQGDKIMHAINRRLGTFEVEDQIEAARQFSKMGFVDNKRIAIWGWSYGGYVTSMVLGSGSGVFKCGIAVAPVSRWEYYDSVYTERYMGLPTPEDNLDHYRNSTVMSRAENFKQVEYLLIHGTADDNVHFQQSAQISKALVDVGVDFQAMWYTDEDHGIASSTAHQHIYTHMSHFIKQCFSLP
Outline: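 Recombinant human DPP-IV (10 ng) was run in 25 mM Tris pH 7.4, 140 mM NaCl, 10 mM KCl and 1% BSA with Gly-Pro-AMC substrate. Compounds in DMSO were added, and AMC release was followed kinetically at 30 °C for 30 min (ex 380 / em 460 nm). Percent inhibition was calculated against the solvent-only control.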

[14] = system: Staphylococcus aureus; experiment: Antibacterial activity against Staphylococcus aureus at 200 ug/ml after 48 hrs by tube dilution method; format: functional, organism-based; outline: as §1
[15] = system: Salmonella typhimurium; experiment: Antibacterial activity against Salmonella Typhimurium at 200 ug/ml after 48 hrs by tube dilution method; format: functional, organism-based; conditions: Salmonella enterica subsp. enterica serovar Typhimurium; outline: as §1
[16] = system: Staphylococcus aureus; experiment: Antibacterial activity against Staphylococcus aureus at 100 ug/ml after 48 hrs by tube dilution method; format: functional, organism-based; outline: as §1

Row | SMILES | inhibition [1] | Activity [2] | Activity [3] | Activity [4] | Activity [5] | MIC [6] | Activity [7] | Activity [8] | Activity [9] | Activity [10] | MIC [11] | inhibition [12] | inhibition [13] | Activity [14] | Activity [15] | Activity [16]
1 | CCCn1c(-c2ccc(C#Cc3ccc4c(c3)C(C)(C)CCS4)cc2)nc2ccccc21 | 7.38% | inactive | inactive | inactive | Active | 500 µg/mL (≈ 1150 µM) | inactive | inactive | inactive | Active | 500 µg/mL (≈ 1150 µM) | 17.3% | 0% | – | – | –
2 | Cn1c(-c2ccc(C#Cc3ccc4c(c3)C(C)(C)CCS4)cc2)nc2ccccc21 | 0% | inactive | inactive | – | Active | 200 µg/mL (≈ 490 µM) | inactive | inactive | – | Active | 200 µg/mL (≈ 490 µM) | 18.2% | 0% | Active | Active | –
3 | CCCCn1c(-c2ccc(C#Cc3ccccc3)cc2)nc2ccccc21 | 0% | inactive | inactive | – | Active | 500 µg/mL (≈ 1430 µM) | inactive | inactive | – | Active | 500 µg/mL (≈ 1430 µM) | 19.4% | 3% | – | – | –
4 | CCCCn1c(-c2ccc(C#Cc3ccc4c(c3)C(C)(C)CCS4)cc2)nc2ccccc21 | 0.15% | inactive | – | – | Active | 200 µg/mL (≈ 444 µM) | inactive | inactive | – | Active | 200 µg/mL (≈ 444 µM) | 19.9% | 5% | Active | Active | –
5 | Cn1c(-c2ccc(C#Cc3ccccc3)cc2)nc2ccccc21 | 8.42% | inactive | inactive | inactive | Active | 500 µg/mL (≈ 1620 µM) | inactive | inactive | inactive | Active | 200 µg/mL (≈ 649 µM) | 22.3% | 9% | – | Active | –
6 | COC(=O)n1c(-c2ccc(C#Cc3ccc4c(c3)C(C)(C)CCS4)cc2)nc2ccccc21 | 0.97% | inactive | inactive | – | Active | 200 µg/mL (≈ 442 µM) | inactive | inactive | – | Active | 200 µg/mL (≈ 442 µM) | 17.9% | 5% | Active | Active | –
7 | CC1(C)CCSc2ccc(C#Cc3ccc(-c4nc5ccccc5n4S(=O)(=O)C(F)(F)F)cc3)cc21 | 0.52% | inactive | inactive | inactive | Active | 500 µg/mL (≈ 949 µM) | inactive | inactive | inactive | Active | 200 µg/mL (≈ 380 µM) | 22.6% | 9% | – | Active | –
8 | CC1(C)CCSc2ccc(C#Cc3ccc(-c4nc5ccccc5[nH]4)cc3)cc21 | 2.42% | inactive | inactive | – | Active | 200 µg/mL (≈ 507 µM) | inactive | inactive | – | Active | 200 µg/mL (≈ 507 µM) | 0% | 0% | Active | Active | –
9 | C(#Cc1ccc(-c2nc3ccccc3[nH]2)cc1)c1ccccc1 | 1.64% | inactive | inactive | inactive | Active | 200 µg/mL (≈ 679 µM) | inactive | inactive | inactive | Active | 200 µg/mL (≈ 679 µM) | 3.4% | 0% | Active | Active | –
10 | CCn1c(-c2ccc(C#Cc3ccc4c(c3)C(C)(C)CCS4)cc2)nc2ccccc21 | 0% | inactive | inactive | inactive | Active | 200 µg/mL (≈ 473 µM) | inactive | inactive | inactive | Active | 200 µg/mL (≈ 473 µM) | 15.8% | 0% | Active | Active | –
11 | COC(=O)n1c(-c2ccc(C#Cc3ccccc3)cc2)nc2ccccc21 | 29% | inactive | inactive | – | Active | 500 µg/mL (≈ 1420 µM) | inactive | inactive | inactive | Active | 500 µg/mL (≈ 1420 µM) | 18.2% | 0% | – | – | –
12 | Cc1ccc(S(=O)(=O)n2c(-c3ccc(C#Cc4ccccc4)cc3)nc3ccccc32)cc1 | 0% | inactive | inactive | – | Active | 200 µg/mL (≈ 446 µM) | inactive | inactive | inactive | Active | 200 µg/mL (≈ 446 µM) | 22.6% | 0% | Active | Active | –
13 | CCOC(=O)n1c(-c2ccc(C#Cc3ccc4c(c3)C(C)(C)CCS4)cc2)nc2ccccc21 | 0% | inactive | inactive | inactive | Active | 500 µg/mL (≈ 1070 µM) | inactive | inactive | inactive | Active | 500 µg/mL (≈ 1070 µM) | 16.9% | 7% | – | – | –
14 | CCCCOC(=O)n1c(-c2ccc(C#Cc3ccc4c(c3)C(C)(C)CCS4)cc2)nc2ccccc21 | 1.94% | inactive | inactive | – | Active | 500 µg/mL (≈ 1010 µM) | inactive | inactive | – | Active | 500 µg/mL (≈ 1010 µM) | 21% | 0% | – | – | –
15 | CCCn1c(-c2ccc(C#Cc3ccccc3)cc2)nc2ccccc21 | 0% | inactive | inactive | inactive | Active | 500 µg/mL (≈ 1490 µM) | inactive | inactive | – | Active | 500 µg/mL (≈ 1490 µM) | 8.91% | 0% | – | – | –
16 | CCOC(=O)n1c(-c2ccc(C#Cc3ccccc3)cc2)nc2ccccc21 | 27.7% | inactive | inactive | – | Active | 500 µg/mL (≈ 1360 µM) | inactive | inactive | – | Active | 500 µg/mL (≈ 1360 µM) | 16.5% | 0% | – | – | –
17 | O=S(=O)(n1c(-c2ccc(C#Cc3ccccc3)cc2)nc2ccccc21)C(F)(F)F | 0% | inactive | inactive | inactive | Active | 500 µg/mL (≈ 1170 µM) | inactive | inactive | inactive | Active | 500 µg/mL (≈ 1170 µM) | 16.9% | 0% | – | – | inactive
